This is a sample that favours compounds with a hit; in the whole collection about 2.3% have one here.
HNF4A DNA FP – change in binding of human HNF4 alpha to DNA. HNF4a-FITC DNA binding, fluorescence polarization, 1 h. activity change, % at 10 µM. 0.3% of 360,000 active; in the data active = activity change above about 30%, passing the limit was not always enough
Target sequence (P41235 whole entry, looked up): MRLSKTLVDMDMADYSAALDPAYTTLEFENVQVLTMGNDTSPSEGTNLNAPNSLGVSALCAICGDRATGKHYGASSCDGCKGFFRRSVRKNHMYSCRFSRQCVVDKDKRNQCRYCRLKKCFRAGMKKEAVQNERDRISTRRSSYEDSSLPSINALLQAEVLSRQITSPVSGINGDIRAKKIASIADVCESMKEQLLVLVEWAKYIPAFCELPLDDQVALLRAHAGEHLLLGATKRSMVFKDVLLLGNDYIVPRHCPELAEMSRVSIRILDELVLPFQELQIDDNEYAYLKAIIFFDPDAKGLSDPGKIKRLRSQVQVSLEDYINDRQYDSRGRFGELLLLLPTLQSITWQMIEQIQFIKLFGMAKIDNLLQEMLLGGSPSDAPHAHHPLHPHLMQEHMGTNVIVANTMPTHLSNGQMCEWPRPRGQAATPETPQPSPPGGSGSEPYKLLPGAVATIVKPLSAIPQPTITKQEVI
TPT1 inhibitor – C. albicans TPT1 enzyme inhibition. 0.81% of 300,000 active. recombinant caTPT1, FP RNA substrate dephosphorylation. inhibition, % at 5 µM. AID 1962;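 active = inhibition above the mean of all tested compounds plus 3 SD, set per screening campaign, cut at about 24% in these data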;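 also: plate controls were DMSO alone for no effect and ferristatin control at 100 nM for full effect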
CRFBP-R2 agonist – agonists of human CRF-binding protein/CRF-R2 receptor complex. HEK293 CRF-R2/CRF-BP, calcium dye fluorescence (FLIPR); percent of saturating CRF peptide response. activation, % at 13.2 µM. 0.46% of 350,000 active. AID 588473;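 active = activation of at least 50%, plus an integration ratio under a set limit after plate pattern correction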;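 also: plate controls were neutral control wells without compound for no effect and CRF at EC100 for full effect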
CRFBP-R2 block – blocks CRF-induced signaling of the CRF-BP/CRF-R2 complex. HEK293 CRF-R2/CRF-BP, CRF-induced calcium fluorescence. inhibition, % at 11.8 µM. 0.59% of 350,000 active. AID 588475;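 active = inhibition of the ligand-induced calcium signal above about 50% at the single tested concentration, limit read from the data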
CSN deneddyl inh – blocks human CSN-mediated cullin deneddylation; inhibition, % at 12.5 µM; 0.38% of 360,000 active; Purified CSN, SCF-Nedd8-OG deneddylation, fluorescence polarization;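 active = pattern-corrected inhibition above about 35%, with an unprinted fluorescence ratio check between 0.5 and 1.5, limit read from the data, passing the limit was not always enough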;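 also: 0% = enzyme with substrate and 100% = substrate without enzyme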
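Material: purified human Csn5 enzyme expressed in HEK293T cells / Medium: Tris buffer pH 7.5, NaCl, DTT, Tween-20, trehalose, ovalbumin / Compound dosing: 12.5 µM single point / Schedule: 90 min incubation of compound, enzyme and substrate at room temperature / Signal: fluorescence polarization of the substrate / Control set: no-enzyme wells high, enzyme-with-substrate wells low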
Rpn11 block – inhibitors of human proteasome Rpn11; O00487; human 26S proteasome, Ub4-pepOG fluorescence polarization; 20S core pre-blocked with epoxomicin; calls only at 20 µM; 0.59% of 360,000 active; AID 588493;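 active = inhibition at 20 µM, scaled to each plate's controls, above about 33%, limit read from the data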
Numbers without * were called inactive; i = inactive; nt = no result shown; + = active, no number.

SMILES	HNF4A DNA FP	TPT1 inhibitor	CRFBP-R2 agonist	CRFBP-R2 block	CSN deneddyl inh	Rpn11 block
Cc1cc(NCCCOC(C)C)n2c(nc3ccccc32)c1C#N	9.1	3.0	0.5	-0.5	51.9*	i
O=c1ccc2cc(S(=O)(=O)NCc3ccccc3)ccc2[nH]1	0.7	2.6	0.0	98.9*	-3.0	i
CN1CC=C2C(C#N)=C(N)C(C#N)(C#N)[C@H](c3cccc(Cl)c3)C2C1 (stereo not given in full)	-18.2	-47.2	18.1	4.7	-12.7	i
Cc1ccc(Nc2nc(-c3c(C)nc4ccccn34)cs2)cc1	2.9	-0.6	-5.7	65.9*	-8.6	i
O=C(COC(=O)C1CCN(c2ccc(C(F)(F)F)cn2)CC1)NC1CCCCC1	-4.6	-1.6	-1.0	6.2	1.0	i
O=C(Nc1cccc(S(=O)(=O)NC2=NCCC2)c1)C1CCC1	0.5	-2.2	-0.6	0.8	0.6	i
CN(c1ccccc1)c1ccc(/C=C(\CCC(=O)O)c2nc3ccccc3s2)cc1[N+](=O)[O-]	-14.7	-0.1	-1.8	51.7*	-1.9	i
CCCCn1c(=O)[nH]c2nc3cc(NC(C)=O)ccc3nc2c1=O	-5.8	-16.4	22.1	-6.1	-3.0	i
CC(C)(C)c1ccc(C(=O)NCc2ccc(Cl)cc2)cc1	-5.6	-0.2	-0.7	-5.3	1.2	i
CC1(C)CC(c2nc(-c3ccccc3)cs2)CCS1 (stereo not given)	16.7	2.9	1.1	1.5	96.8*	i
O=C(NCC1CCCCC1)C1(CC2CC(c3cccc(Br)c3)=NO2)CCNCC1 (stereo not given)	-2.9	-0.5	-0.4	-16.6	-1.0	i
COc1ccc(/C=C(/C(=O)c2ccc(Cl)cc2Cl)n2cncn2)cc1	-2.3	0.4	-0.2	-41.1	3.9	i
COc1ccc(/C=C2\CCC/C(=C\c3ccc(OC)c(OC)c3OC)C2=O)c(OC)c1OC	6.4	nt	-2.5	69.2*	3.1	i
COc1ccccc1-c1cc(C(=O)NN)[nH]n1	4.9	0.9	-0.9	57.2*	4.3	i
CC(NS(=O)(=O)c1ccc(OCC(=O)NCc2ccccn2)cc1)c1ccccc1 (stereo not given)	1.2	-1.1	-1.3	-3.4	2.4	i
COc1ccc(C(C)=O)cc1CSc1nncn1C	9.5	-2.4	-0.9	-9.9	2.2	i
CCOc1ccc(NC(=O)CCNS(=O)(=O)c2cccc3nonc23)cc1	1.1	-2.9	0.6	54.9*	1.1	i
C=CCc1cccc2cc(C(=O)Nc3ccc(S(=O)(=O)Nc4nnc(CC)s4)cc3)c(=O)oc12	-12.3	1.1	-1.4	60.7*	12.9	i
O=C(O)C1C2C=CC(C2)C1C(=O)NCCc1cccc(Cl)c1 (stereo not given)	-6.1	-1.2	1.0	50.1*	1.4	i
N#Cc1c(N)[nH]c(C(=O)c2ccccc2)c1-c1ccc(Cl)cc1	-1.7	nt	nt	nt	-0.8	nt
COc1ccccc1NC(=S)NC(=O)Cc1ccc(Cl)cc1	1.1	-4.2	63.4*	-18.8	6.3	i
CCOC(=O)Cc1csc(SCC(=O)Nc2sc3c(c2C(N)=O)CCC3)n1	-14.6	18.0	0.1	-8.8	36.8*	i
COc1ccc(C(CCN2CCCCC2)c2c(OC)cc(OC)c3c(-c4ccccc4)cc(=O)oc23)cc1 (stereo not given)	2.6	-2.6	59.2*	-32.0	-0.3	i
CC(=O)OCCc1c2ccccc2c(CCCN(C)C)c2ccccc12	131.7*	-2.5	-0.4	-7.1	70.6*	i
Cc1ccc2nc3c(cc(C(=O)NCc4ccco4)c(=N)n3C3CCCC3)c(=O)n2c1	-3.4	-1.0	nt	nt	13.8	i
SMILES	HNF4A DNA FP	TPT1 inhibitor	CRFBP-R2 agonist	CRFBP-R2 block	CSN deneddyl inh	Rpn11 block
Clc1ccc(N=c2ssnc2Cl)cc1	-2.4	-7.1	66.8*	43.5	0.7	i
CC(C)c1ccccc1NC(=O)COC(=O)CCN1C(=O)/C(=C\C=C\c2ccccc2)SC1=S	9.6	16.7	0.0	0.6	30.7	nt
COc1ccc(-c2csc(-n3ncc(-c4ccccn4)c3N)n2)cc1	27.7*	-0.4	-0.9	10.6	0.6	i
COc1cccc(NC(=S)NC(=O)Cc2ccc(Cl)cc2)c1	1.4	-0.2	67.9*	-29.4	-0.3	i
CCN(C(=O)CSc1cc(C)c2ccc(OC)cc2n1)C1CCS(=O)(=O)C1 (stereo not given)	-1.1	0.8	0.3	98.5*	3.8	i
CN1CCN(c2nc(C(N)=O)cc(-c3ccccc3)n2)CC1	1.3	-1.3	-0.5	-3.3	0.4	+
CCOc1ccc(C(=O)OCC(=O)Nc2cccnc2Cl)cc1OCC	2.7	nt	1.2	103.4*	-0.6	i
Cc1ccc(C)n1NC(=O)c1ccccc1O	-3.8	1.0	2.9	79.5*	0.9	i
NC(=O)c1c(NC(=O)CSc2nnc(-c3ccco3)n2-c2ccccc2)sc2c1CCC2	-13.2	13.2	-0.2	32.0	36.3*	i
Cc1ccc(C(=O)N/N=C\c2ccccn2)cn1	9.5	-2.5	2.1	113.4*	3.5	i
OC[C@@H](O)[C@@H](O)CO	2.5	-0.8	0.1	11.1	0.1	i
CC(=O)Nc1sc(N/N=C/c2ccc(C)cc2)nc1-c1ccc(C)cc1	3.7	-0.1	-4.6	-21.1	5.8	i
CCOC(=O)c1c(NC(=O)c2c(Br)cnn2C)c(C#N)nn1-c1ccccc1	0.2	-2.8	0.2	67.3*	6.2	i
CCOc1ccc(CCNC(=O)COC(=O)CCC(=O)c2cccs2)cc1OCC	-0.8	nt	-0.7	3.4	37.6*	i
CC(C)c1ccc(NC(=O)COC(=O)/C=C/c2cccc(Br)c2)cc1	3.4	1.3	5.5	-14.0	2.1	i
COc1ccc(-n2c(SCC(=O)Nc3nccs3)nc3sc4c(c3c2=O)CCN(C)C4)cc1	5.8	11.1	0.2	11.6	-0.5	i
Cc1ccc(S(=O)(=O)CCC(=O)OC(C)C(=O)N2CCc3ccccc32)cc1 (stereo not given)	4.3	0.3	1.0	0.4	40.1*	i
Cc1cc(=O)c2cccc(Br)c2[nH]1	3.8	-2.4	-2.6	11.4	-7.9	i
Cc1ccc(NC(=S)Nc2cccc3cnccc23)cc1C	6.3	2.2	0.7	13.9	36.9*	i
c1ccc(-c2csc(=Nc3cccnc3)n2CC2CCCO2)cc1 (stereo not given)	-3.3	0.1	-3.1	41.7	-1.6	i
CC(C)(C)c1ccc(C(=O)N/N=C/c2ccccn2)cc1	0.7	-1.6	1.6	-12.3	-3.6	i
CN(C)S(=O)(=O)c1ccc(C(=O)OCC(=O)Nc2ccc(OC(F)F)cc2)cc1	2.8	-2.0	3.4	96.0*	-0.2	i
